Values after ≈ are worked out from the molar mass of the structure shown.
Columns and labels:
[1] = test system: Streptococcus sanguinis; experiment: In vitro antimicrobial activity against aerobic bacteria Streptococcus sanguis MX132; assay type: functional
[2] = test system: Streptococcus pyogenes; experiment: In vivo effective dose against experimental infections in rodent caused by Streptococcus pyogenes C203 when administered sc; assay type: functional
[3] = test system: Bacteroides fragilis; experiment: In vitro antimicrobial activity against anaerobic bacteria bacteroides fragilis 111; assay type: functional
[4] = test system: Collinsella aerofaciens; experiment: In vitro antimicrobial activity against anaerobic bacteria eubacterium aerofaciens 1235; assay type: functional
[5] = test system: Staphylococcus aureus; experiment: In vivo activity against experimental infections in mice Staphylococcus aureus X1 when administered sc; assay type: functional
[6] = test system: Haemophilus influenzae; experiment: In vitro antimicrobial activity against aerobic bacteria Haemophilus influenzae MX366,; assay type: functional
[7] = test system: Bacteroides fragilis; experiment: In vitro antimicrobial activity against anaerobic bacteria bacteroides fragilis 1936B,; assay type: functional
[8] = test system: Peptostreptococcus anaerobius; experiment: In vitro antimicrobial activity against anaerobic bacteria eubacterium peptostreptococcus anaerobius 1428,; assay type: functional
[9] = test system: Staphylococcus aureus; experiment: In vitro antimicrobial activity against aerobic bacteria Staphylococcus aureus V41; assay type: functional
[10] = test system: Mus musculus; experiment: Peripheral plasma levels in mice after oral administration of 50 mg/kg dose for 0.5 hr; assay type: functional, organism-based; set-up: dose 50 mg/kg
In short: (§1)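 Mice were given the compound orally and sampled for peripheral plasma at each time point. Plasma was assayed microbiologically against Micrococcus luteus seeded in Antibiotic Medium 1. Inhibition zone sizes were read, and concentrations were calculated from each compound's own standard curve. Each value is the mean of five mice per time point.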

[11] = test system: Peptoniphilus asaccharolyticus; experiment: In vitro antimicrobial activity against anaerobic bacteria peptococcus asaccharolyticus 1302; assay type: functional
[12] = test system: Eikenella corrodens; experiment: In vitro antimicrobial activity against anaerobic bacteria bacteroides corrodens 1874; assay type: functional
[13] = test system: Streptococcus; experiment: In vitro antimicrobial activity against aerobic bacteria Streptococcus D 9960; assay type: functional
[14] = test system: Mus musculus; experiment: Peripheral plasma levels in mice after oral administration of 100 mg/kg dose for 0.25 hr; assay type: functional, organism-based; set-up: dose 100 mg/kg; in short: as §1
[15] = test system: Streptococcus pneumoniae; experiment: In vivo activity against experimental infections in mice Streptococcus pneumoniae park when administered orally; assay type: functional; conditions: po
[16] = test system: Haemophilus influenzae; experiment: In vitro antimicrobial activity against aerobic bacteria Haemophilus influenzae 76; assay type: functional
[17] = test system: Cutibacterium acnes; experiment: In vitro antimicrobial activity against anaerobic bacteria propionibacterium acnes 79; assay type: functional
[18] = test system: Rattus norvegicus; experiment: Peripheral plasma levels in rats after oral administration of 100 mg/kg dose for 0.5 hr; assay type: functional, organism-based; set-up: dose 100 mg/kg
In short: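 Rats received 100 mg/kg orally and were sampled for peripheral plasma. Concentrations were measured by Micrococcus luteus agar-diffusion microbiological assay in Antibiotic Medium 1, with zone sizes converted using the standard curve for the appropriate compound. Each value is the average of three rats per time point.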

[19] = test system: Bacteroides thetaiotaomicron; experiment: In vitro antimicrobial activity against anaerobic bacteria bacteroides thetaiotaomicron 1438; assay type: functional
[20] = test system: Streptococcus pneumoniae; experiment: In vitro antimicrobial activity against aerobic bacteria Streptococcus pneumoniae B1-438; assay type: functional, streptococcus pneum
[21] = test system: Bacteroides fragilis; experiment: In vitro antimicrobial activity against anaerobic bacteria bacteroides fragilis 1877; assay type: functional
[22] = test system: Staphylococcus epidermidis; experiment: In vitro antimicrobial activity against Staphylococcus epidermidis EPI1; assay type: functional
[23] = test system: Haemophilus influenzae; experiment: In vitro antimicrobial activity against aerobic bacteria Haemophilus influenzae 465; assay type: functional
[24] = test system: Streptococcus pyogenes; experiment: In vitro antimicrobial activity against Streptococcus pyogenes C203; assay type: functional
[25] = test system: Fusobacterium; experiment: In vitro antimicrobial activity against anaerobic bacteria fusobacterium symbiosum 1470; assay type: functional
[26] = test system: Streptococcus viridans; experiment: In vitro antimicrobial activity against aerobic bacteria Streptococcus viridans 9943; assay type: functional
[27] = test system: Anaerococcus prevotii; experiment: In vitro antimicrobial activity against anaerobic bacteria peptococcus prevoti 1281; assay type: functional
[28] = test system: Mus musculus; experiment: Peripheral plasma levels in mice after oral administration of 100 mg/kg dose for 1 hr; assay type: functional, organism-based; set-up: dose 100 mg/kg; in short: as §1
[29] = test system: Mus musculus; experiment: Peripheral plasma levels in mice after oral administration of 100 mg/kg dose for 4 hr; assay type: functional, organism-based; set-up: dose 100 mg/kg; in short: as §1
[30] = test system: Staphylococcus aureus; experiment: In vitro antimicrobial activity against aerobic bacteria Staphylococcus aureus V135; assay type: functional
[31] = test system: Streptococcus; experiment: In vitro antimicrobial activity against aerobic bacteria Streptococcus B 5; assay type: functional
[32] = test system: Streptococcus pneumoniae; experiment: In vivo activity against experimental infections in mice Streptococcus pneumoniae park when administered sc; assay type: functional
[33] = test system: Mus musculus; experiment: Peripheral plasma levels in mice after oral administration of 100 mg/kg dose for 2 hr; assay type: functional, organism-based; set-up: dose 100 mg/kg; in short: as §1
[34] = test system: Staphylococcus aureus; experiment: In vitro antimicrobial activity against Staphylococcus aureus X1; assay type: functional
[35] = test system: Mus musculus; experiment: Peripheral plasma levels in mice after oral administration of 50 mg/kg dose for 0.25 hr; assay type: functional, organism-based; set-up: dose 50 mg/kg; in short: as §1

CC[C@H]1OC(=O)C[C@@H](O)[C@H](C)[C@@H](O[C@@H]2O[C@H](C)[C@@H](O)[C@H](N(C)C)[C@H]2O)[C@@H](CCOc2ccccc2)C[C@@H](C)C(=O)/C=C/C(C)=C/[C@@H]1CO[C@@H]1O[C@H](C)[C@@H](O)[C@@H](OC)[C@H]1OC
MIC [1]: 1 µg/mL (≈ 1.18 µM)
ED50 [2]: 5 mg/kg
MIC [3]: 1 µg/mL (≈ 1.18 µM)
MIC [4]: 2 µg/mL (≈ 2.35 µM)
ED50 [5]: 4.2 mg/kg
MIC [6]: 16 µg/mL (≈ 18.8 µM)
MIC [7]: 1 µg/mL (≈ 1.18 µM)
MIC [8]: < 0.5 µg/mL
MIC [9]: 0.25 µg/mL (≈ 0.294 µM)
Concentration [10]: 2.7 µg/mL
MIC [11]: 1 µg/mL (≈ 1.18 µM)
MIC [12]: 1 µg/mL (≈ 1.18 µM)
MIC [13]: 8 µg/mL (≈ 9.41 µM)
Concentration [14]: 8.9 µg/mL
ED50 [15]: > 50 mg/kg
MIC [16]: 16 µg/mL (≈ 18.8 µM)
MIC [17]: 8 µg/mL (≈ 9.41 µM)
Concentration [18]: 3.9 µg/mL
MIC [19]: 2 µg/mL (≈ 2.35 µM)
MIC [20]: > 128 µg/mL
MIC [21]: 1 µg/mL (≈ 1.18 µM)
MIC [22]: 0.25 µg/mL (≈ 0.294 µM)
MIC [23]: 16 µg/mL (≈ 18.8 µM)
MIC [24]: 0.12 µg/mL (≈ 0.141 µM)
MIC [25]: 1 µg/mL (≈ 1.18 µM)
MIC [26]: > 128 µg/mL
MIC [27]: 1 µg/mL (≈ 1.18 µM)
Concentration [28]: 13.1 µg/mL
Concentration [29]: 1.2 µg/mL
MIC [30]: 0.25 µg/mL (≈ 0.294 µM)
MIC [31]: 4 µg/mL (≈ 4.71 µM)
ED50 [32]: > 20 mg/kg
Concentration [33]: 6.5 µg/mL
MIC [34]: 0.25 µg/mL (≈ 0.294 µM)
Concentration [35]: 3.2 µg/mL

— ChEMBL document CHEMBL1124186, “Synthesis and evaluation of tylosin-related macrolides modified at the aldehyde function: a new series of orally effective antibiotics” (1988)
